# Data as given in ChEMBL document CHEMBL1151213, “Yucca schidigera bark: phenolic constituents and antioxidant activity” (J Nat Prod, 2004).
# Columns and labels:
# Assay type in all cases: functional
# [1] = Antioxidant activity against ABTS radical assessed as TEAC units
# Outline: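 ABTS radical cation solution diluted in PBS pH 7.4 to A734 0.70, equilibrated at 30 °C. Samples in methanol at 0.3, 0.5, 1, 1.5 and 2 mM; reaction started by adding diluted ABTS to sample. Percent inhibition of A734 versus methanol blank plotted against concentration, in triplicate. Value is Trolox concentration with the same capacity as 1 mM sample.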
# [2] = Antioxidant activity against beta-carotene and linoleic acid assessed as inhibition of bleaching of beta-carotene at 120 mins by autooxidation assay; design: concentration or dose not given beside the values
# Outline: (§1)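 Heat-induced oxidation of an aqueous emulsion of β-carotene, linoleic acid and Tween 20, held at 50 °C for 3 h. β-Carotene bleaching was followed by A470 at intervals. AA = [1 − (A0 − At)/(A00 − A0t)] × 100, taking absorbances with and without test sample at start and at time t. Run in triplicate; BHT served as positive control.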
# [3] = Antioxidant activity against beta-carotene and linoleic acid assessed as inhibition of bleaching of beta-carotene at 60 mins by autooxidation assay; design: concentration or dose not given beside the values; outline: as §1
SMILES,Activity [1],Activity [2],Activity [3],inhibition [3]
COc1c(O)cc(/C=C/c2cc(O)cc3c2[C@@]2(C(=O)O3)c3c(O)cc(O)cc3O[C@@H]2c2ccc(O)cc2)cc1O,1.6 mM,71.7%,59.5%,
COc1c(O)cc(/C=C/c2cc(O)cc(O)c2)c2c1OC(=O)[C@@]21c2c(O)cc(O)cc2O[C@@H]1c1ccc(O)cc1,1.85 mM,79.3%,74.3%,
O=C1[C@@H](c2ccc(O)cc2)Oc2cc(O)cc(O)c2[C@@]12c1c(O)cc(O)cc1[C@H](O)[C@H]2c1ccc(O)cc1,1.04 mM,43.4%,40.6%,
O=C1Oc2cc(O)cc(/C=C/c3ccc(O)cc3)c2[C@@]12c1c(O)cc(O)cc1O[C@@H]2c1ccc(O)cc1,0.96 mM,72.1%,52.6%,
COc1c(O)cc(/C=C/c2cc(O)cc3c2[C@]2(C(=O)O3)c3c(O)cc(O)cc3O[C@@H]2c2ccc(O)cc2)cc1O,1.42 mM,66.2%,,66.4%
O=C1Oc2cc(O)c3c(c2[C@]12c1c(O)cc(O)cc1O[C@@H]2c1ccc(O)cc1)O[C@H](c1ccc(O)cc1)[C@H](O)C3,1.79 mM,51%,24.4%,
COc1c(O)cc(/C=C/c2cc(O)cc(O)c2)cc1O,2.25 mM,2.9%,3.1%,
Oc1ccc(/C=C/c2cc(O)cc(O)c2)cc1,1.9 mM,45.9%,24.9%,
O=C1Oc2cc(O)cc(/C=C/c3ccc(O)cc3)c2[C@]12c1c(O)cc(O)cc1O[C@@H]2c1ccc(O)cc1,1.09 mM,72.1%,76.3%,
O=c1c(O)c(-c2ccc(O)c(O)c2)oc2cc(O)cc(O)c12,2.6 mM,,,
